Data: ChEMBL document CHEMBL2401669, “Discovery and structure-activity relationships of ent-Kaurene diterpenoids as potent and selective 11β-HSD1 inhibitors: potential impact in diabetes” (Eur J Med Chem, 2013)
pIC50: −log10 of the molar value.

Tests used:
[1] = target: 11-beta-hydroxysteroid dehydrogenase 1 (Mus musculus) (UniProt P50172); test: Inhibition of mouse 11beta-HSD1 expressed in HEK293 cell microsomes assessed as inhibition of [3H]cortisone conversion to [3H]cortisol at 1 uM by scintillation proximity assay; conditions: Microsome
Summary of the method: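 Primary single-concentration screen in the SPA. Mouse 11β-HSD1 HEK-293 stable-transfectant microsomes are incubated with NADPH and [3H]cortisone, and [3H]cortisol is captured by antibody-coupled protein A SPA beads. Inhibitory ratio is the average of two determinations, with deviation from the average of 10% of the average value.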

[2] = species on record: Homo sapiens; test: selectivity ratio of IC50 for human 11beta-HSD2 to IC50 for human 11beta-HSD1
Summary of the method: (§1)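 Ratio of 11β-HSD2 IC50 to 11β-HSD1 IC50 for the same species (mouse or human). Both IC50s come from microsome-based scintillation proximity assays, averaged over at least two independent experiments with at least duplicate wells per concentration. Only compounds exceeding 50% inhibition in the primary screen were evaluated.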

[3] = target: T1, 11-beta-hydroxysteroid dehydrogenase type 2 (Homo sapiens, UniProt P80365); test: Inhibition of human 11beta-HSD2
T1 sequence (P80365 whole entry): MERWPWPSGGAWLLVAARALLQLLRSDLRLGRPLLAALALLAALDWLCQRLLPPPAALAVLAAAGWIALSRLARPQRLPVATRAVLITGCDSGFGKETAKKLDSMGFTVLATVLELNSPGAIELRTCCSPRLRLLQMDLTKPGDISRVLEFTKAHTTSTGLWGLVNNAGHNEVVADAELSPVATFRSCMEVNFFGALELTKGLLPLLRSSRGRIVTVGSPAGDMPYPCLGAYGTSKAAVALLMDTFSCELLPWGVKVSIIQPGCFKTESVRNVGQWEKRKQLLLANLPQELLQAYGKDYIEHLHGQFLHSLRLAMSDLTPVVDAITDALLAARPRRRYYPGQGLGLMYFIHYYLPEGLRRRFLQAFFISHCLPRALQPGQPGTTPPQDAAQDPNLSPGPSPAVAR

[4] = target: 11-beta-hydroxysteroid dehydrogenase 1 (Mus musculus, UniProt P50172); test: Inhibition of mouse 11beta-HSD1 expressed in HEK293 cell microsomes assessed as inhibition of [3H]cortisone conversion to [3H]cortisol by scintillation proximity assay; set-up: species or system Microsome
Summary of the method: (§2)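 Enzyme source: microsomal fraction from HEK-293 cells stably transfected with 11β-HSD1 (human or mouse), incubated with NADPH and [3H]cortisone. The [3H]cortisol product is captured by a monoclonal antibody on protein A-coated SPA beads. IC50 is averaged over at least two independent experiments, at least duplicate per concentration.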

[5] = target: 11-beta-hydroxysteroid dehydrogenase 1 (Homo sapiens, UniProt P28845); test: Inhibition of human 11beta-HSD1 expressed in HEK293 cell microsomes assessed as inhibition of [3H]cortisone conversion to [3H]cortisol by scintillation proximity assay; set-up: species or system Microsome; summary of the method: as §2
[6] = species on record: Mus musculus; test: Selectivity ratio of IC50 for mouse 11beta-HSD2 to IC50 for mouse 11beta-HSD1; summary of the method: as §1
[7] = target: T2, 11-beta-hydroxysteroid dehydrogenase type 2 (Mus musculus, UniProt P51661); test: Inhibition of mouse 11beta-HSD2
T2 sequence (P51661 whole entry): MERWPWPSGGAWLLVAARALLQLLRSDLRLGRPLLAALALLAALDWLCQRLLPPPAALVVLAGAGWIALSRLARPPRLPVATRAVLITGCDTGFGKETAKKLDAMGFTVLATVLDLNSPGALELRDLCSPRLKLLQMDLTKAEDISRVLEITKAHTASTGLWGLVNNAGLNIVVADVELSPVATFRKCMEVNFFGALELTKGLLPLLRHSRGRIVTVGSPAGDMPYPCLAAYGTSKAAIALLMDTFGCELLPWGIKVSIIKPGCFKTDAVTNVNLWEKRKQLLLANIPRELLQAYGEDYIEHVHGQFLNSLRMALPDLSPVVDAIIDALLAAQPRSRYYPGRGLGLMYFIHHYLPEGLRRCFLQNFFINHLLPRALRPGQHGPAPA
Summary of the method: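 Scintillation proximity assay using microsomes containing mouse 11β-HSD2. IC50 is averaged over at least two independent experiments, with at least two replicates per concentration.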

Chain of 11-beta-hydroxysteroid dehydrogenase 1 (Mus musculus, UniProt P50172) (P50172 whole entry): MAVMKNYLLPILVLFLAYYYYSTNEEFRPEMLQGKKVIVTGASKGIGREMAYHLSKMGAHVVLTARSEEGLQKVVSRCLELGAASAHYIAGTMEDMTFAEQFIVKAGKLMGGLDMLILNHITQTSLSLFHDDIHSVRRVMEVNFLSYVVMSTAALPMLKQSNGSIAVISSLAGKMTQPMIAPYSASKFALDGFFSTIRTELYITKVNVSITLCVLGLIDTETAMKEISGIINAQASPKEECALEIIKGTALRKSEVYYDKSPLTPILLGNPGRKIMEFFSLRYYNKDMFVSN
Chain of 11-beta-hydroxysteroid dehydrogenase 1 (Mus musculus) (P50172 whole entry, looked up): as the sequence (P50172 whole entry) above
Chain of 11-beta-hydroxysteroid dehydrogenase 1 (Homo sapiens, UniProt P28845) (P28845 whole entry): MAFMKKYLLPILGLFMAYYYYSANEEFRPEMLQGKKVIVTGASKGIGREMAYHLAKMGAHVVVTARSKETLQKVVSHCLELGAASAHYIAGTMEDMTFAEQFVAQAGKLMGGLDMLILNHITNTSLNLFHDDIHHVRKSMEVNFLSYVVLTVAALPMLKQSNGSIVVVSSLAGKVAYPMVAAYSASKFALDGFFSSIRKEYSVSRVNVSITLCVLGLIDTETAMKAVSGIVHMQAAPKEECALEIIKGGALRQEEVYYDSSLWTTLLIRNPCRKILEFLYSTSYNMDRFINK

Compound | inhibition [1] | pIC50 [4] | pIC50 [5] | further results
C=C1[C@H]2CC[C@H]3[C@]4(C)CCC[C@@](C)(C(=O)O)[C@H]4CC[C@]3(C2)[C@@H]1F | 56% |  |  | 
C=C1[C@H]2C[C@H](OC(=O)c3ccc(Br)cc3)[C@H]3[C@]4(C)CCC[C@@](C)(C(=O)O)[C@H]4CC[C@]3(C2)[C@@H]1O | 32.7% |  |  | 
C=C1[C@H]2C[C@H](O)[C@H]3[C@]4(C)CCC[C@@](C)(NC(=O)N5CCNCC5)[C@H]4CC[C@]3(C2)[C@@H]1O | 12.7% |  |  | 
C=C1[C@H]2C[C@H](O)[C@H]3[C@]4(C)CCC[C@@](C)(NC(=O)N5CCOCC5)[C@H]4CC[C@]3(C2)[C@@H]1O | 21.4% |  |  | 
C=C1[C@H]2C[C@H](O)[C@H]3[C@]4(C)CCC[C@@](C)(NC(=O)NC5CCCCC5)[C@H]4CC[C@]3(C2)[C@@H]1O | 16.3% | < 6.00 | 6.78 | Ratio IC50 [2]: > 605; pIC50 [3]: < 4.00
C=C1[C@H]2C[C@H](O)[C@H]3[C@]4(C)CCC[C@@](C)(N=C=O)[C@H]4CC[C@]3(C2)[C@@H]1O | 16.8% |  |  | 
C=C1C[C@@]23CC[C@H]4[C@@](C)(CCC[C@@]4(C)C(=O)O)[C@@H]2CC[C@@H]1C3 [KAURENOIC ACID] | 82.4% | 6.45 |  | Ratio IC50 [6]: 1400; pIC50 [7]: 3.30
C=C1[C@H]2C[C@H](O)[C@H]3[C@]4(C)CCC[C@@](C)(NC(=O)Nc5cccc6ccccc56)[C@H]4CC[C@]3(C2)[C@@H]1O | 52.2% | < 6.00 | 6.57 | Ratio IC50 [2]: 6.2; pIC50 [3]: 5.80
C=C1[C@H]2CC[C@H]3[C@]4(C)CCC[C@@](C)(C(=O)O)[C@H]4CC[C@]3(C2)[C@H]1O | 55.5% | 6.59 | < 6.00 | Ratio IC50 [6]: > 387; pIC50 [7]: < 4.00
C=C1[C@H]2C[C@H](OC(C)=O)[C@H]3[C@]4(C)CCC[C@@](C)(C(=O)O)[C@H]4CC[C@]3(C2)[C@@H]1O | 12.4% | < 6.00 | 6.93 | Ratio IC50 [2]: 1970; pIC50 [3]: 3.64
C=C1[C@@H](O)[C@@]23CC[C@H]4[C@@](C)(CCC[C@@]4(C)C(=O)O)[C@@H]2C=C[C@H]1C3 | 19.6% |  |  | 
C[C@@]1(CO)CCC[C@]2(C)[C@@H]1CC[C@@]13C[C@H](CC[C@H]12)[C@@](O)(CO)C3 |  | 5.55 | 6.04 | Ratio IC50 [2]: > 1100; pIC50 [3]: < 3.00; Ratio IC50 [6]: > 357; pIC50 [7]: < 3.00
C=C1[C@H]2C[C@H](O)[C@H]3[C@]4(C)CCC[C@@](C)(NC(=O)N(C)OC)[C@H]4CC[C@]3(C2)[C@@H]1O | 16.1% |  |  | 
C[C@@]12CCC[C@@](C)(C(=O)O)[C@H]1CC[C@]13CC(=O)[C@@H](CC[C@H]12)C3 | 19.6% |  |  | 
C=C1C[C@@]23CC[C@H]4[C@@](C)(CCC[C@@]4(C)N=C=O)[C@@H]2CC[C@H]1C3 | 55.5% |  |  | 
C=C1[C@H]2C[C@H](OC(=O)c3ccccc3)[C@H]3[C@]4(C)CCC[C@@](C)(C(=O)O)[C@H]4CC[C@]3(C2)[C@@H]1O | 21.3% |  |  | 
C=C1C(=O)[C@@]23CC[C@H]4[C@@](C)(CCC[C@@]4(C)C(=O)O)[C@@H]2[C@@H](O)C[C@H]1C3 | 25.3% |  |  | 
CC1(C)[C@@H](O)CC[C@]2(C)[C@H]3C(=O)C=C4[C@@H]5C[C@@](C)(C(=O)O)CC[C@]5(C)CC[C@@]4(C)[C@]3(C)CC[C@@H]12 | 96.7% |  |  | 
C=C1[C@H]2C[C@H](OC(=O)Nc3nccs3)[C@H]3[C@]4(C)CCC[C@@](C)(C(=O)O)[C@H]4CC[C@]3(C2)[C@@H]1O | 11.6% |  |  | 
C=C1[C@H]2C[C@H](O)[C@H]3[C@]4(C)CCC[C@@](C)(C(=O)OC)[C@H]4CC[C@]3(C2)[C@@H]1O | 25.1% |  |  | 

Compound | inhibition [1] | pIC50 [4] | pIC50 [5] | further results
C=C1C[C@@]23CC[C@H]4[C@@](C)(CCC[C@@]4(C)NC(=O)NC45CC6CC(CC(C6)C4)C5)[C@@H]2CC[C@H]1C3 | 18.2% | < 6.00 | 6.39 | Ratio IC50 [2]: > 246; pIC50 [3]: < 4.00
C=C1[C@H]2C[C@H](O)[C@H]3[C@]4(C)CCC[C@@](C)(C(=O)O)[C@H]4CC[C@]3(C2)[C@@H]1O | 16.5% |  |  | 
C=C1[C@H]2C[C@H](O)[C@H]3[C@]4(C)CCC[C@@](C)(NC(=O)Nc5ccc(F)cc5)[C@H]4CC[C@]3(C2)[C@@H]1O | 7.92% | < 6.00 | 6.60 | Ratio IC50 [2]: > 402; pIC50 [3]: < 4.00
C=C1[C@H]2C[C@H](O)[C@H]3[C@]4(C)CCC[C@@](C)(NC(=O)N5CCCC5)[C@H]4CC[C@]3(C2)[C@@H]1O | 9.21% |  |  | 
C=C1[C@H]2C[C@H](O)[C@H]3[C@]4(C)CCC[C@@](C)(NC(=O)Nc5ccccc5)[C@H]4CC[C@]3(C2)[C@@H]1O | 24.4% | < 6.00 | 8.03 | Ratio IC50 [2]: > 10600; pIC50 [3]: < 3.00
C[C@H]1[C@H]2C[C@H](O)[C@H]3[C@]4(C)CCC[C@@](C)(C(=O)O)[C@H]4CC[C@]3(C2)[C@@H]1O | 11.6% |  |  | 
C=C1[C@H]2C[C@H](O)[C@H]3[C@]4(C)CCC[C@@](C)(NC(=O)NC(C)(C)C)[C@H]4CC[C@]3(C2)[C@@H]1O | 11.3% |  |  | 
C=C1[C@H]2C[C@H](O)[C@H]3[C@]4(C)CCC[C@@](C)(NC(=O)NC)[C@H]4CC[C@]3(C2)[C@@H]1O | 19.4% |  |  | 
C[C@@]12CCC[C@@](C)(C(=O)O)[C@H]1CC[C@@]13C[C@H](C[C@H](O)[C@@H]21)[C@]1(CO1)[C@H]3O | 16.8% |  |  | 
C=C1[C@H]2C[C@H](OC(=O)c3ccc(N(C)C)cc3)[C@H]3[C@]4(C)CCC[C@@](C)(C(=O)O)[C@H]4CC[C@]3(C2)[C@@H]1O | 34% |  |  | 
C=C1[C@H]2C[C@H](O)[C@H]3[C@]4(C)CCC[C@@](C)(CO)[C@H]4CC[C@]3(C2)[C@@H]1O | 27.3% |  |  | 
C[C@@]12CCC[C@@](C)(C(=O)O)[C@H]1CC[C@@]13C[C@H](CC[C@H]12)[C@@](O)(CO)C3 |  | 5.49 | 5.91 | Ratio IC50 [2]: > 809; pIC50 [3]: < 3.00; Ratio IC50 [6]: > 311; pIC50 [7]: < 3.00
C=C1[C@H]2C[C@H](O)[C@H]3[C@]4(C)CCC[C@@](C)(NC(=O)Nc5ccc(C(F)(F)F)cc5)[C@H]4CC[C@]3(C2)[C@@H]1O | 3.69% |  |  | 
C=C1C[C@@]23CC[C@H]4[C@@](C)(CCC[C@@]4(C)NC(=O)Nc4ccc(F)cc4)[C@@H]2CC[C@H]1C3 | 25.9% | < 6.00 | 6.48 | Ratio IC50 [2]: > 302; pIC50 [3]: < 4.00
C=C1C[C@@]23CC[C@H]4[C@@](C)(CCC[C@@]4(C)NC(=O)Nc4nccs4)[C@@H]2CC[C@H]1C3 | 18.2% |  |  | 
C=C1C[C@@]23CC[C@@H]4[C@](C)(CF)CCC[C@@]4(C)[C@@H]2CC[C@H]1C3 | 37.7% |  |  | 
C=C1[C@H]2C[C@H](O)[C@H]3[C@]4(C)CCC[C@@](C)(NC(=O)Nc5nccs5)[C@H]4CC[C@]3(C2)[C@@H]1O | 5.39% |  |  | 
C=C1[C@H]2C[C@H](OC(=O)N3CCOCC3)[C@H]3[C@]4(C)CCC[C@@](C)(C(=O)O)[C@H]4CC[C@]3(C2)[C@@H]1O | 35.2% |  |  | 
C=C1[C@H]2C[C@H](OC(=S)SC)[C@H]3[C@]4(C)CCC[C@@](C)(C(=O)O)[C@H]4CC[C@]3(C2)[C@@H]1O | 11.1% | < 6.00 | 6.11 | Ratio IC50 [2]: > 130; pIC50 [3]: < 4.00
C=C1[C@H]2C[C@H](O)[C@H]3[C@]4(C)CCC[C@@](C)(NC(=O)NC56CC7CC(CC(C7)C5)C6)[C@H]4CC[C@]3(C2)[C@@H]1O | 20.8% | < 6.00 | 6.39 | Ratio IC50 [2]: 1.7; pIC50 [3]: 6.15
